Measurements published in ChEMBL document CHEMBL1152606, “Thienylhalomethylketones: Irreversible glycogen synthase kinase 3 inhibitors as useful pharmacological tools” (Bioorg Med Chem, 2009).
Active and inactive are the calls of the source. No cut-off for these calls is given here.

What was measured:
[1] = molecular target: Glycogen synthase kinase-3 beta (Homo sapiens, UniProt P49841); assay: Inhibition of GSK3-beta by liquid scintillation counting
Method in brief: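 GSK-3β enzyme incubated with test compound at various concentrations, GS-1 peptide substrate (15 mM as printed), 15 μM ATP plus 0.2 μCi [γ-32P]ATP, in 50 mM Tris pH 7.5, 10 mM MgCl2, 1 mM EGTA, 1 mM EDTA; 20 min at 37 °C. Aliquots spotted on P81 phosphocellulose, washed in 1% phosphoric acid, counted by liquid scintillation.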

[2] = molecular target: Insulin receptor (Homo sapiens) (UniProt P06213); assay: Inhibition of human recombinant IR at 10 uM by liquid scintillation counting in presence of [33gammaP]ATP
Method in brief: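 Human recombinant insulin receptor kinase; [γ33-P]ATP plus poly GT (0.03 mg/mL); staurosporine reference; liquid scintillation detection; 10 µM compound.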

[3] = molecular target: Tyrosine-protein kinase ABL1 (Mus musculus) (UniProt P00520); assay: Inhibition of mouse recombinant Abl expressed in Escherichia coli at 10 uM by fluorescence polarization
[4] = molecular target: Glutamate NMDA receptor (Rattus norvegicus) (UniProt P35439+Q00959+Q00960+Q00961+Q62645+Q8VHN2+Q9R1M7); assay: Displacement of [3H]CGP39653 from NMDA receptor in rat cerebral cortex at 10 uM; type: tissue-based
Rattus norvegicus [5] = organism: Rattus norvegicus; assay: Displacement of [3H]cystisine from alpha-BGTX sensitive nicotinic acetylcholine receptor in rat cerebral cortex; type: tissue-based; set-up: concentration or dose not given beside the values; conditions: concentration not given here
Rattus norvegicus [6] = organism: Rattus norvegicus; assay: Displacement of [3H]AMPA from AMPA receptor in rat cerebral cortex at 10 uM; type: tissue-based
[7] = molecular target: Dual specificity mitogen-activated protein kinase kinase 1 (Oryctolagus cuniculus) (UniProt P29678); assay: Inhibition of rabbit recombinant MEK1 expressed in Escherichia coli at 10 uM by liquid scintillation counting in presence of [33gammaP]ATP
Method in brief: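 Rabbit recombinant MEK1 from E. coli; ATP plus unactivated MAP kinase (0.01 mg/mL) as substrate; staurosporine reference; liquid scintillation detection; 10 µM.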

[8] = Displacement of [3H]QNB from muscarinic receptor at 10 uM
[9] = molecular target: Glycogen synthase kinase-3 beta (Mus musculus) (UniProt Q9WV60); assay: Inhibition of GSK-3-beta-mediated tau phosphorylation in mouse granule cerebellar neurons cells after 16 hrs by Western blot
Method in brief: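 Cerebellar granule neurons from P6 mice, plated on poly-L-lysine and grown 48 h in serum-free neurobasal/B-27 with 12.5 mM KCl; compounds 0.5–25 µM; LiCl 10 mM positive control with excess myo-inositol; lysates blotted with PHF-1 and Tau-1, normalised to β-actin, densitometry; mean of three experiments, control = 100 r.u.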

Rattus norvegicus [10] = organism: Rattus norvegicus; assay: Displacement of [3H]cystisine from alpha-BGTX insensitive nicotinic acetylcholine receptor in rat cerebral cortex at 10 uM; type: tissue-based
[11] = molecular target: Proto-oncogene tyrosine-protein kinase Src (Homo sapiens) (UniProt P12931); assay: Inhibition of Src at 10 uM
[12] = molecular target: D(2) dopamine receptor (Homo sapiens) (UniProt P14416); assay: Displacement of [3H]spiperone from human recombinant dopamine D2 receptor expressed in CHO cells at 10 uM; type: cell-based
Method in brief: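 Human recombinant D2 receptor expressed in CHO cells; [3H]spiperone ligand at 0.3 nM; (+)-buctaclamol as reference compound.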

[13] = molecular target: T1, Alpha-2A adrenergic receptor (Rattus norvegicus) (UniProt P22909); assay: Displacement of [3H]RX821002 from alpha2 adrenoceptor in rat cerebral cortex at 10 uM; type: tissue-based
T1 sequence (whole entry): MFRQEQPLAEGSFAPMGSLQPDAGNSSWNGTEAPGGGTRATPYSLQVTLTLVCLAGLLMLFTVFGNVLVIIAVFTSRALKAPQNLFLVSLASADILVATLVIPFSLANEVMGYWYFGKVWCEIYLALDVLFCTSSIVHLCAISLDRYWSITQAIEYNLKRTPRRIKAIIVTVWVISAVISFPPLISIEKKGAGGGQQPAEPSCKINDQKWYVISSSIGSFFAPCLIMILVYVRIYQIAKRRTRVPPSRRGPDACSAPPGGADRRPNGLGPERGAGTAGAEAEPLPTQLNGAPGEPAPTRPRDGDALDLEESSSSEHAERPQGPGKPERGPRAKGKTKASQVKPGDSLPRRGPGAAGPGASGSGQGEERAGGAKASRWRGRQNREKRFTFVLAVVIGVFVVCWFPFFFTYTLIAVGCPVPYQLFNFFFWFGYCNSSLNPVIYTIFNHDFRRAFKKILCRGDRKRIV
Method in brief: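 Rat cerebral cortex source; [3H]RX 821002 ligand at 0.5 nM; yohimbine as reference compound; non-selective alpha-2 site.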

Rattus norvegicus [14] = organism: Rattus norvegicus; assay: Inhibition of rat CAM2 at 10 uM by liquid scintillation counting in presence of [33gammaP]ATP
Method in brief: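 CaM kinase II from rat brain; [γ33-P]ATP plus autocamtide-2 (5 µM); staurosporine reference; labelled autocamtide-2 counted by liquid scintillation; compounds at 10 µM.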

[15] = tested on: 5-HT (non-selective) serotonin receptor (Rattus norvegicus); assay: Inhibition of [3H]serotonine binding to non-selective 5-HT serotoninergic receptor in rat cerebral cortex at 10 uM
[16] = molecular target: D(3) dopamine receptor (Homo sapiens) (UniProt P35462); assay: Displacement of [3H]spiperone from human recombinant dopamine D3 receptor expressed in CHO cells at 10 uM; type: cell-based
Method in brief: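 Human recombinant D3 receptor from CHO cells; [3H]spiperone 0.3 nM as ligand; (+)-buctaclamol reference compound.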

Rattus norvegicus [17] = organism: Rattus norvegicus; assay: Inhibition of rat recombinant MAPK at 10 uM by liquid scintillation counting in presence of [33gammaP]ATP
Method in brief: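 Rat recombinant ERK42 MAP kinase expressed in E. coli; [γ33-P]ATP with MBP (0.5 mg/mL); staurosporine reference; liquid scintillation read-out; 10 µM compound.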

[18] = molecular target: Epidermal growth factor receptor (Homo sapiens) (UniProt P00533); assay: Inhibition of EGFR in human A431 at 10 uM by liquid scintillation counting in presence of [33gammaP]ATP
Method in brief: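 EGFR kinase from A-431 cells; substrate [γ33-P]ATP plus poly GAT (0.48 mg/mL); PD 153035 reference; product measured by liquid scintillation; compounds at 10 µM.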

Bos taurus = organism: Bos taurus; assay: Inhibition of bovine thymus p56LCK at 10 uM by liquid scintillation counting in presence of [33gammaP]ATP
Method in brief: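 p56lck from bovine thymus; [γ33-P]ATP with polyGT (0.5 mg/mL) substrate; staurosporine reference; liquid scintillation read-out; compounds tested at 10 µM.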

Sequence of D(2) dopamine receptor (Homo sapiens) (P14416 whole entry): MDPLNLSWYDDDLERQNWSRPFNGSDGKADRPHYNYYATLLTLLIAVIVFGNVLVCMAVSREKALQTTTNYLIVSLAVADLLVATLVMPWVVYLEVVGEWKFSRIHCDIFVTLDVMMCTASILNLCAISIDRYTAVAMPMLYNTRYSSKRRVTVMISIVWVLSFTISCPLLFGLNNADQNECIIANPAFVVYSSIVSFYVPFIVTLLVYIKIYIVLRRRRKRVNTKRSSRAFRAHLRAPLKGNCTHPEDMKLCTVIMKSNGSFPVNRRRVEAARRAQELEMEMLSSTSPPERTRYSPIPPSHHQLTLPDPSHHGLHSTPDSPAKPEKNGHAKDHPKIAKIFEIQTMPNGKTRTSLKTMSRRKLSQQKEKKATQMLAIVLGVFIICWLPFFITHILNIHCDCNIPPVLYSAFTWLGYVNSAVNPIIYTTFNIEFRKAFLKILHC
Sequence of D(3) dopamine receptor (Homo sapiens) (P35462 whole entry): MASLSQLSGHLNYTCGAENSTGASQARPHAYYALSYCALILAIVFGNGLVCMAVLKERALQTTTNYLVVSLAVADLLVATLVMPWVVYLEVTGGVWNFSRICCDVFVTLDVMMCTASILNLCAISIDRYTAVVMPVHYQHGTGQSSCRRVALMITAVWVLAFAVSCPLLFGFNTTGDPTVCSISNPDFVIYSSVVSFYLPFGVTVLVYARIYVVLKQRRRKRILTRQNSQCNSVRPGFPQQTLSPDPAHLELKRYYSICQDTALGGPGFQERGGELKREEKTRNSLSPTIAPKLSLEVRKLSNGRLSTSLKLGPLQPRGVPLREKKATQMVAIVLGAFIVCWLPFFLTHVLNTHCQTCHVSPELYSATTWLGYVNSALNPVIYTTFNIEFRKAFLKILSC
Sequence of Tyrosine-protein kinase ABL1 (Mus musculus) (P00520 whole entry): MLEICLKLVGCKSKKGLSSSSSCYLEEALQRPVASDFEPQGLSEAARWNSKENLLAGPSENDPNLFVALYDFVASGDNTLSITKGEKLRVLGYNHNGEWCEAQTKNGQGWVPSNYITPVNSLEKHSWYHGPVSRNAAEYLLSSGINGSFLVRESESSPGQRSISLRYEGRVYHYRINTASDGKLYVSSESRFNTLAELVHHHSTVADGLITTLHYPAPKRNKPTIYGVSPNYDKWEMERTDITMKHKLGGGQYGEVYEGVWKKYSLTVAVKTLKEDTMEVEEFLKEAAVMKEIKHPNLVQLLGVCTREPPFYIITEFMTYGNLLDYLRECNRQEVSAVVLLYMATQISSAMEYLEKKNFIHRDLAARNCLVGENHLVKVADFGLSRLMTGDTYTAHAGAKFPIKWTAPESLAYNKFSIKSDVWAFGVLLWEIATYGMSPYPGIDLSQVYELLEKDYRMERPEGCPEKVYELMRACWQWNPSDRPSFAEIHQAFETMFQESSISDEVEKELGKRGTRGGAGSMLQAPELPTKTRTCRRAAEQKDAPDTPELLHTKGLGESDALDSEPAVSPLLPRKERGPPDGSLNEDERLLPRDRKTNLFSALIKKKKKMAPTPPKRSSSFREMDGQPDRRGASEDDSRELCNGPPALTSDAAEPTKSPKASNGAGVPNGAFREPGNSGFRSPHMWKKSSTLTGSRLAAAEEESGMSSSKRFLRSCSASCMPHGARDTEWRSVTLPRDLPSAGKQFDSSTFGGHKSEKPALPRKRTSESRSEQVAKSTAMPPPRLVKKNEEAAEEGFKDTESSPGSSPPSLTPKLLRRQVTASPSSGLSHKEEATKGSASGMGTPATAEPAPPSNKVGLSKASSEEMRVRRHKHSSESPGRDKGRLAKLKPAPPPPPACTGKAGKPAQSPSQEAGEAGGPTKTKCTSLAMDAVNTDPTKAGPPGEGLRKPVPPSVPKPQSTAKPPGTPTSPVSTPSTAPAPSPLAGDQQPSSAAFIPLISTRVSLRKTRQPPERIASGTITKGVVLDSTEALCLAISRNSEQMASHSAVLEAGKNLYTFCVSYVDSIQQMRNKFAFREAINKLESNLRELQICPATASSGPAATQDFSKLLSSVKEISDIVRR
Sequence of Glycogen synthase kinase-3 beta (Mus musculus) (Q9WV60 whole entry, looked up): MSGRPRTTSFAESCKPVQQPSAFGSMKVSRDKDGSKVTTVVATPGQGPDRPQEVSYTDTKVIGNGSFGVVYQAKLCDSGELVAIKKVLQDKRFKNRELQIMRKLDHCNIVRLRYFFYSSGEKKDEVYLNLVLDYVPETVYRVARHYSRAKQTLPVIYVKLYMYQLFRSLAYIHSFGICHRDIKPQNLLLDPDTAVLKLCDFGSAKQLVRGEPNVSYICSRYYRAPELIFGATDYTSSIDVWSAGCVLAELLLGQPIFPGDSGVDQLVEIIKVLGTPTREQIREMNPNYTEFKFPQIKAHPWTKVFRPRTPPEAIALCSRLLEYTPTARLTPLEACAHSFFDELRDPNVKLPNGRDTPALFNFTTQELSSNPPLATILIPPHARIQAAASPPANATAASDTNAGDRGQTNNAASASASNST
Sequence of Glycogen synthase kinase-3 beta (P49841 whole entry): as the sequence (Q9WV60 whole entry, looked up) above, with P390T, A392T, T400A, A402T counted along it
Sequence of Epidermal growth factor receptor (Homo sapiens) (P00533 whole entry): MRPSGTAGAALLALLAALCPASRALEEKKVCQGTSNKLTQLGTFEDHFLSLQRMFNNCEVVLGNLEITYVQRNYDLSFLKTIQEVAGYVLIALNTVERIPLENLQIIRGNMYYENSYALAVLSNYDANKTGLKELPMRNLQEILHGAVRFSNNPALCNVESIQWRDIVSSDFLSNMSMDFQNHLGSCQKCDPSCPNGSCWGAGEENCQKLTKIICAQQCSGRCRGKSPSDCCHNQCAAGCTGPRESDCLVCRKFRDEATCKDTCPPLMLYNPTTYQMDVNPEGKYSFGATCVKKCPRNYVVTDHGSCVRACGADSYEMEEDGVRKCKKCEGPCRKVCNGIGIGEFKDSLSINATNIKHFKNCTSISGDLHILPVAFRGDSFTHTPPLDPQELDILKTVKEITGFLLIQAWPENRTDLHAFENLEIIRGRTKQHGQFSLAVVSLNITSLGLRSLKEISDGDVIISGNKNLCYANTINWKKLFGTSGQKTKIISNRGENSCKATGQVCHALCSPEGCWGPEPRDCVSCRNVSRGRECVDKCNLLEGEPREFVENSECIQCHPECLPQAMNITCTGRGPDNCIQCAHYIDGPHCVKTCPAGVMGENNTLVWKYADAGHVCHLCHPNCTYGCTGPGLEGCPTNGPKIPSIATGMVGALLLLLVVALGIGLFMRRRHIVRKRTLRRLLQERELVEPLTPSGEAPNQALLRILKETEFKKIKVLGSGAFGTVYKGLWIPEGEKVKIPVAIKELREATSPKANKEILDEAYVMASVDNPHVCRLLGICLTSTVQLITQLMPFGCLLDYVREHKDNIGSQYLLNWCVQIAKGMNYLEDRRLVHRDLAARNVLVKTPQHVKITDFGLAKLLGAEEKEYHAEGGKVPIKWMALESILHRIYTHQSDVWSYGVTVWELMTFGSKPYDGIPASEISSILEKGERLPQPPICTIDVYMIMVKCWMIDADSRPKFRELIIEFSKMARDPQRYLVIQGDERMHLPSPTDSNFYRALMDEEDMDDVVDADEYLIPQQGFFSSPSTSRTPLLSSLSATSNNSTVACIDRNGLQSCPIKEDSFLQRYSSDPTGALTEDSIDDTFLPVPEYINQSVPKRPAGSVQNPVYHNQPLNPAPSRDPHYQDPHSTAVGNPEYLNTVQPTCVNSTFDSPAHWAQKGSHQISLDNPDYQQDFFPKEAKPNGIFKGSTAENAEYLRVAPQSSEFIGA
Sequence of Dual specificity mitogen-activated protein kinase kinase 1 (Oryctolagus cuniculus) (P29678 whole entry): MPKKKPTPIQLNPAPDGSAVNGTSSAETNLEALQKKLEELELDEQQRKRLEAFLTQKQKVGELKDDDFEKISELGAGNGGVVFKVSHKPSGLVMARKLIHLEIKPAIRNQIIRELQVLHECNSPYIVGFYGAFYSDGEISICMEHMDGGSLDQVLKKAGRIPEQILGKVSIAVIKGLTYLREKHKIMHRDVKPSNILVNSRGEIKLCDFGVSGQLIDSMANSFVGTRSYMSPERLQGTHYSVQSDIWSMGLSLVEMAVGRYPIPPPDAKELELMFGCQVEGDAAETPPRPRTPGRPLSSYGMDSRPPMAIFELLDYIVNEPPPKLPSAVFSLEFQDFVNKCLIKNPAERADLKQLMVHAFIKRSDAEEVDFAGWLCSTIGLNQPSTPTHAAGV
Sequence of Proto-oncogene tyrosine-protein kinase Src (Homo sapiens) (P12931 2-536 limits assumed): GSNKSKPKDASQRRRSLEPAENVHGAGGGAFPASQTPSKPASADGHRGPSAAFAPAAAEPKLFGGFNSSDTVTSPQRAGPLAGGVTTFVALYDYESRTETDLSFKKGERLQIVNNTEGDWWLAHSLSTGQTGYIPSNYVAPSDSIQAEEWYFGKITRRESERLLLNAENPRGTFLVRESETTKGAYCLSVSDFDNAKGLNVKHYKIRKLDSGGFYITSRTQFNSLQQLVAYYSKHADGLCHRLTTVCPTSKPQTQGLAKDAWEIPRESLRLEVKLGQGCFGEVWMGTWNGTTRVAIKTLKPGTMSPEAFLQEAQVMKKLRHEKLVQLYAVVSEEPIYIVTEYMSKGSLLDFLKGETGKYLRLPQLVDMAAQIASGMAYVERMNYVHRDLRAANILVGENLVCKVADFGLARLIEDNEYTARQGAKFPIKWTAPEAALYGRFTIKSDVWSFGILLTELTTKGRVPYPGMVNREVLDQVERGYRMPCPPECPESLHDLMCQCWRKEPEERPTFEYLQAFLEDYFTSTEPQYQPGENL

Structure (SMILES)	IC50 [1]	inhibition [2]	inhibition [3]	inhibition [4]	inhibition (Rattus norvegicus [5])	inhibition (Rattus norvegicus [6])	inhibition [7]	inhibition [8]	inhibition (Rattus norvegicus [10])	inhibition [12]	inhibition [13]	inhibition (Rattus norvegicus [14])	inhibition [15]	inhibition [16]	inhibition (Rattus norvegicus [17])	inhibition [18]	inhibition (Bos taurus)	also measured
O=Nn1c2ccccc2c2cc(Cl)ccc21	> 100 µM																	
O=C(CCl)c1ccc(Br)s1		< 10%	< 10%	< 10%	< 10%	< 10%	< 10%	< 10%	< 10%	< 10%	< 10%	16%	< 10%	< 10%	< 10%	< 10%	< 10%	Activity [9]: Active; inhibition [11]: 19%
O=C(CBr)c1scc(Br)c1Br	1 µM	< 10%	< 10%	< 10%	< 10%	< 10%	< 10%	< 10%	22%	< 10%	< 10%	< 10%	< 10%	< 10%	< 10%	17%	< 10%	inhibition [11]: 66%
CCOC(=O)c1cccs1	> 100 µM																	
O=C(CCCCl)c1ccc(Cl)s1	> 100 µM																	
CC(=O)c1ccccc1 [ACETOPHENONE]	> 100 µM																	
O=C(CCl)c1cc(Cl)sc1Cl		< 10%	< 10%	< 10%	< 10%	17%	< 10%	< 10%	< 10%	< 10%	< 10%	10%	12%	< 10%	< 10%	< 10%	41%	inhibition [11]: 12%
O=C(CCl)c1ccc(Cl)s1		< 10%	< 10%	< 10%	< 10%	17%	< 10%	< 10%	< 10%	< 10%	< 10%	< 10%	< 10%	< 10%	< 10%	< 10%	< 10%	Activity [9]: Active; inhibition [11]: < 10%
CCOC(=O)c1sc(C)c(C)c1O	> 100 µM																	
CC(N)Cc1cc(Cl)cs1 (stereo not drawn)	> 100 µM																	
N=C(c1ccccc1Cl)c1ccccc1N(NC(=O)c1ccccc1)c1ccccc1	> 100 µM																	
O=C(CCl)c1scc(Br)c1Br		< 10%	< 10%	< 10%	< 10%	< 10%	< 10%	11%	< 10%	< 10%	< 10%	< 10%	< 10%	12%	< 10%	< 10%	20%	
O=C(CCl)c1cscc1Cl		< 10%	< 10%	16%	< 10%	< 10%	< 10%	< 10%	< 10%	13%	< 10%	< 10%	< 10%	< 10%	< 10%	< 10%	31%	Activity [9]: Active; inhibition [11]: 24%
CC(=O)c1csc(C(=O)CCl)c1		< 10%	< 10%	< 10%	< 10%	< 10%	12%	< 10%	17%	< 10%	< 10%	< 10%	< 10%	< 10%	< 10%	< 10%	< 10%	inhibition [11]: 22%
CCSC1=NC(c2ccccc2)=NN(c2ccccc2)c2ccccc21	> 100 µM																	
O=C(CCCCl)c1cc(Cl)sc1Cl	> 100 µM																	
O=C(CBr)c1cc(Br)c(Br)s1	1 µM	12%	< 10%	< 10%	< 10%	< 10%	< 10%	< 10%	< 10%	< 10%	< 10%	< 10%	< 10%	< 10%	< 10%	< 10%	< 10%	inhibition [11]: 76%
CCOC(=O)c1sc(SC(C)=O)cc1O	25 µM																	
O=C(CBr)c1ccc(Br)s1	1 µM																	
O=C(Nn1c2ccccc2c2ccccc21)c1ccccc1	> 100 µM																	
Cc1sc(C(=O)CCl)cc1C(=O)CCl		12%	< 10%	< 10%	< 10%	< 10%	< 10%	< 10%	< 10%	< 10%	< 10%	< 10%	< 10%	< 10%	< 10%	25%	17%	inhibition [11]: 54%
c1ccc(-c2nc(-c3ccccc3)n(-c3ccccc3)n2)cc1	> 100 µM																	
CCOC(=O)c1ccccc1 [ETHYL BENZOATE]	> 100 µM																	
O=Cc1cccs1 [2-THIOPHENENECARBOXALDEHYDE]	> 100 µM																	
COc1cc2c(cc1OC)C(=O)CC2	> 100 µM																	
O=Cc1cc(Br)c(Br)s1	> 100 µM																	
O=C(CBr)c1sc(Br)cc1Br	1 µM																	
CC(=O)c1ccc(Cl)cc1	> 100 µM																	
OC(CCl)c1sc(Br)c(Br)c1Br (stereo not drawn)	75 µM																	
O=C(CCCCl)c1ccc(Br)s1	> 100 µM																	
